Series [1] concerns the target Cathepsin D (Homo sapiens) (UniProt P07339). The series is described as follows: Inhibition of recombinant human cathepsin D using EVNLDAEFRK substrate at up to 5 uM after 3 hrs. The procedure, abridged:
(§1)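 Outsourced microfluidic protease panel. Compound was preincubated with each protease for 30 min at 25 °C, then peptide substrate was added for 3 h at 25 °C and quenched with SDS/EDTA/iodoacetate. Substrate-to-product conversion was measured on LabChip. Compounds were tested singly in a 12-point 3-fold dilution series, top 20 μM (5 μM for two reference compounds).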

The target of another series is T1, Caspase-1 (Homo sapiens) (UniProt P29466).
T1 sequence (whole entry): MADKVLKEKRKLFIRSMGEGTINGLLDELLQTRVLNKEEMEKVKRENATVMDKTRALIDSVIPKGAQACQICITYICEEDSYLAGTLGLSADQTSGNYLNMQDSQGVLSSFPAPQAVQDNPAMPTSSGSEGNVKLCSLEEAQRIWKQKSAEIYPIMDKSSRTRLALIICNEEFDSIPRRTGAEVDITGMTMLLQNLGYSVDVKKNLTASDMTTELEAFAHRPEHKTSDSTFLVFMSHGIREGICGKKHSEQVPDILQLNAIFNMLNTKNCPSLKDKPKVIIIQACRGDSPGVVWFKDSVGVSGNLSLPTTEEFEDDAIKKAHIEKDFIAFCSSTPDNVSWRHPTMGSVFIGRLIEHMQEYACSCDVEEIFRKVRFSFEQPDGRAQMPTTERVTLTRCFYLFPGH
Put plainly: Inhibition of recombinant human caspase 1 using WEHDGPKR substrate at up to 5 uM after 3 hrs. The procedure, abridged: as §1

The next series concerns the target T2, Caspase-3 (Homo sapiens) (UniProt P42574).
T2 sequence (whole entry): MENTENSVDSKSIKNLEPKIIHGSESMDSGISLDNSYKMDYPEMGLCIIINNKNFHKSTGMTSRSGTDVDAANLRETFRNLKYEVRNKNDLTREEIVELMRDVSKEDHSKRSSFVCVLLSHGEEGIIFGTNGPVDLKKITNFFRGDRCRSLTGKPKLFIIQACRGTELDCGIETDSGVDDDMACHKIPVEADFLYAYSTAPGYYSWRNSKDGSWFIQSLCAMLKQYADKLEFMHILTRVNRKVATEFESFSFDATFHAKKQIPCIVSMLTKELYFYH
Put plainly: Inhibition of recombinant human caspase 3 using DEVDAA substrate at up to 5 uM after 3 hrs. The procedure, abridged:
as §1

Another series deals with T3, Caspase-5 (Homo sapiens) (UniProt P51878).
T3 sequence (whole entry): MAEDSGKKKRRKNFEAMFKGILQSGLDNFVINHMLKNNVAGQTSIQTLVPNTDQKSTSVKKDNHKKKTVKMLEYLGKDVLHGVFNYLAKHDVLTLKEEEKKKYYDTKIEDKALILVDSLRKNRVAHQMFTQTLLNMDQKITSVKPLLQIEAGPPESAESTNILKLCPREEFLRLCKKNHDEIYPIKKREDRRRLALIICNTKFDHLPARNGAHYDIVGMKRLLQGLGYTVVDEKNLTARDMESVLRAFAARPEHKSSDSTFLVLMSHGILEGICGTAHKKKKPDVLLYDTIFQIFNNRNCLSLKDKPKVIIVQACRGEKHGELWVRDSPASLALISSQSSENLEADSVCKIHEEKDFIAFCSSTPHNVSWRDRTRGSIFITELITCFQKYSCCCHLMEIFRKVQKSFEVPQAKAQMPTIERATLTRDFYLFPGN
The series is described as follows: Inhibition of recombinant human caspase 5 using LEHDGP substrate at up to 5 uM after 3 hrs. The procedure, abridged: as §1

The target of a further series is T4, Caspase-6 (Homo sapiens) (UniProt P55212).
T4 sequence (whole entry): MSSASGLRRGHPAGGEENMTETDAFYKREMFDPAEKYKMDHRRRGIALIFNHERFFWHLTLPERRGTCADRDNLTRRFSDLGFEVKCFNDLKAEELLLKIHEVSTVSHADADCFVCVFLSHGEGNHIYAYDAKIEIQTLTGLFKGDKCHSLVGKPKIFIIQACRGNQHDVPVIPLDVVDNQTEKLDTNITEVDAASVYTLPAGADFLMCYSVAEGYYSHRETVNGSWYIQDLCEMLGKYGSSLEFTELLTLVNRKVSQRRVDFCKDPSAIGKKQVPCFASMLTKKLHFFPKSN
The series is described as follows: Inhibition of recombinant human caspase 6 using VEHDGG substrate at up to 5 uM after 3 hrs. The procedure, abridged:
as §1

The target in series [2] is Cathepsin S (Homo sapiens) (UniProt P25774). Put plainly: Inhibition of recombinant human cathepsin S using RTLTAK substrate at up to 5 uM after 3 hrs. The procedure, abridged: (§2)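 In this microfluidic protease panel, enzyme and compound were preincubated 30 min at 25 °C. The peptide substrate was added and the reaction was incubated 3 h at 25 °C, then quenched (SDS, EDTA, iodoacetate). Activity was read as % substrate converted to product. Dose–response was singlicate, 12-point 3-fold dilutions spanning 5 μM to 0.028 nM. IC50 was the concentration leaving 50% activity relative to no-compound control.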
Sequence of Cathepsin S (Homo sapiens) (P25774 115-331 limits assumed): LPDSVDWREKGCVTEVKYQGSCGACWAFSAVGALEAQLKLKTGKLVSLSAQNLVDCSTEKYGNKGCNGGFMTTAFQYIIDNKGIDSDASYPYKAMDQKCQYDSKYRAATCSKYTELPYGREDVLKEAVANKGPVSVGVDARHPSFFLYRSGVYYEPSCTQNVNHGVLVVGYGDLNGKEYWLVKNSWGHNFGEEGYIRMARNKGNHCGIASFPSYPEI

For series [3], the target named is Coagulation factor X (Homo sapiens) (UniProt P00742). Put plainly: Inhibition of recombinant human factor 10a using ALPRTMFIQ substrate at up to 5 uM after 3 hrs. The procedure, abridged:
as §2

The target of a further series is Furin (Homo sapiens) (UniProt P09958). Put plainly: Inhibition of recombinant human furin using RRVKRSLD substrate at up to 5 uM after 3 hrs. The procedure, abridged:
as §2

Series [4] deals with Prothrombin (Homo sapiens) (UniProt P00734). The series is described as follows: Inhibition of recombinant human thrombin using PRTLT substrate at up to 5 uM after 3 hrs. The procedure, abridged: as §2
The target in series [5] is Urokinase-type plasminogen activator (Homo sapiens) (UniProt P00749). Put plainly: Inhibition of recombinant human uPA using GRTSSVEP substrate at up to 5 uM after 3 hrs. The procedure, abridged:
as §2

Another series concerns the target Collagenase 3 (Homo sapiens, UniProt P45452). The series is described as follows: Inhibition of full-length recombinant human MMP-13 assessed as prevention of bovine type-2 collagen degradation at 10 uM after 18 hrs by cartilage explant assay. The procedure, abridged: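 Bovine articular cartilage pieces (~3 mm2) were made nonviable by three freeze–thaw cycles in LN2 and trypsin-digested for 4 h to remove aggrecan. They were then incubated with 100 nM MMP-13 ± compound for 18 h at 37 °C, 5% CO2, in triplicate at a single concentration. Released collagen fragments were measured by C1,2C ELISA and normalized to undigested and MMP-13-digested controls.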

Another series concerns Liver microsome. Put plainly: Half life in rat liver microsomes by LC-MS/MS analysis. It is filed as ADME. The procedure, abridged: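 Compound at 1 μM with 1 mg/mL liver microsomes in 100 mM potassium phosphate pH 7.4 at 37 °C with shaking. Reaction started with 1 mM NADPH (final). Aliquots were taken at 0, 5, 10, 20, 40 and 60 min and quenched in acetonitrile. Parallel incubations without NADPH were run.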

In a further series the target is CYP3A4 (Homo sapiens, UniProt P08684). The series is described as follows: Inhibition of CYP3A4 (unknown origin) using midazolam substrate at 20 uM. It is filed as ADME. Particulars: probe midazolam. The procedure, abridged: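 Human liver microsomes with probe substrate and an NADPH-regenerating system in 0.1 M potassium phosphate pH 7.4 at 37 °C, run in duplicate. Inhibitor at 0–20 μM (0–2.5 μM for one compound), eight concentrations. Reactions were stopped with acetonitrile/formic acid containing isotope-labelled internal standard, and metabolite area ratios were compared with and without inhibitor. IC50 was taken by linear interpolation between bracketing concentrations.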
Sequence of CYP3A4 (P08684 whole entry): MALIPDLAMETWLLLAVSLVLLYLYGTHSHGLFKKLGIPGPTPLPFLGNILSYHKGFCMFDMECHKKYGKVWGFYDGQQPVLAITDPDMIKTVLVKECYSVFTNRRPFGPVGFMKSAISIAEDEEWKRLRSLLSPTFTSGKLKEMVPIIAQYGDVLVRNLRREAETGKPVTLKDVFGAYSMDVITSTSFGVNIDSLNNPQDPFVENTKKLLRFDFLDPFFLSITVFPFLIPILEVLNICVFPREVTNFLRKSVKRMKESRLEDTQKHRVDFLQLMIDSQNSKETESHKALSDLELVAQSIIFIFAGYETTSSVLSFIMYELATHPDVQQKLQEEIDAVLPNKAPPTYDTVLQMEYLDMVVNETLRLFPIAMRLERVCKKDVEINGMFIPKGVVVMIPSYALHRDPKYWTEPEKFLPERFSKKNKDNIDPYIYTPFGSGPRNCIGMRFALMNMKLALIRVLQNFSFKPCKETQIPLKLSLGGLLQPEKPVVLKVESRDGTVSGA

Sequence of Furin (Homo sapiens) (P09958 whole entry): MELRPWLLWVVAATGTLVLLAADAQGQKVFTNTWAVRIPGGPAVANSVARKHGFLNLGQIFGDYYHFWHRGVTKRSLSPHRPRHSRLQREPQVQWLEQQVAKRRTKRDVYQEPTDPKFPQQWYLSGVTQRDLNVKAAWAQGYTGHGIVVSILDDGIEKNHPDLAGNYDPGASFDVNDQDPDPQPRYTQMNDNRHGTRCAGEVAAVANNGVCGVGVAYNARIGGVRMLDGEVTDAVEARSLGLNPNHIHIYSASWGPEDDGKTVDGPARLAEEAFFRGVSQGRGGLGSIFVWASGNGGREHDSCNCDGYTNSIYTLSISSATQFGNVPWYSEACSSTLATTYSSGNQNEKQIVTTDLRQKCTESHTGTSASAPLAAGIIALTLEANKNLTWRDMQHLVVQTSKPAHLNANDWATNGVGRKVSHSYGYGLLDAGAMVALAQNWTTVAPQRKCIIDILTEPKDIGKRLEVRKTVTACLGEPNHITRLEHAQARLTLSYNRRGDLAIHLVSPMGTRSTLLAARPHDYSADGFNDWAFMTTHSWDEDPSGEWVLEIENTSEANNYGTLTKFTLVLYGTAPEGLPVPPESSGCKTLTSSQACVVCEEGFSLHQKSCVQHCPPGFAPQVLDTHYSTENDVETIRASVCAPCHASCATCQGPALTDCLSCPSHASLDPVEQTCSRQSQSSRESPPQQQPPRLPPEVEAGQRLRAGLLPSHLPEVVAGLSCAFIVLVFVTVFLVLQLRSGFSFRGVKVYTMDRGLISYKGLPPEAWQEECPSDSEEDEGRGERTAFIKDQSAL
Sequence of Cathepsin D (Homo sapiens) (P07339 65-162 limits assumed): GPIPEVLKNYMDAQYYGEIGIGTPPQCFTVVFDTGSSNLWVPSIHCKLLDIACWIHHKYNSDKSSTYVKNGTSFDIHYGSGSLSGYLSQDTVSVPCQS
Sequence of Cathepsin D (Homo sapiens) (P07339 169-412 limits assumed): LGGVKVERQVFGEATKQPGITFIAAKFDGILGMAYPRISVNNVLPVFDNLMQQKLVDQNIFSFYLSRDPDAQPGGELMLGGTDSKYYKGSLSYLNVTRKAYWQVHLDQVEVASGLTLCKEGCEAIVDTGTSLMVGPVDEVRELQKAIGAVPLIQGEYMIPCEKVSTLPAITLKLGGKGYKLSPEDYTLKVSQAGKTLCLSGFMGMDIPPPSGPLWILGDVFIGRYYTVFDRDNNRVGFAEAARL
Sequence of Coagulation factor X (Homo sapiens) (P00742 41-179 limits assumed): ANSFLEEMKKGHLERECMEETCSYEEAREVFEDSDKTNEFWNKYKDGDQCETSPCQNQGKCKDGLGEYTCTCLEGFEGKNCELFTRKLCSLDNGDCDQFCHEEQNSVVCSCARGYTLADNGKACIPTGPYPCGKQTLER
Sequence of Coagulation factor X (Homo sapiens) (P00742 235-488 limits assumed): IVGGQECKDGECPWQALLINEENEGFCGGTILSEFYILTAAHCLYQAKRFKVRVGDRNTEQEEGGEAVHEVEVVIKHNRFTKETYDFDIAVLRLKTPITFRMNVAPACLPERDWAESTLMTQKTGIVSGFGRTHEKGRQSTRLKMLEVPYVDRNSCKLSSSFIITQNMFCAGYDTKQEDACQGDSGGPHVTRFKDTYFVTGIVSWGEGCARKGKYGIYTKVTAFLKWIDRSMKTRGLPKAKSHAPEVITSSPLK

Turning to `Cn1c(=O)n(Cc2ccc(C(=O)O)cc2)c(=O)c2cc(C#CCc3ccccc3)ccc21`, the inhibition (in [1]; on Caspase-1 (Homo sapiens); at Caspase-3 (Homo sapiens); on Caspase-5 (Homo sapiens); on Caspase-6 (Homo sapiens); in [2]) was < 10% throughout. The inhibition (in [3]; on Furin (Homo sapiens); in series [4]; in [5]) was < 10% each time.

As to `Cc1ccc(CSc2nc(O)c3c(n2)CCC3)cc1`, on Collagenase 3, the inhibition is 59%.

Consider `COC(=O)c1ccc(CSc2nc3c(c(=O)[nH]2)CCC3)cc1`, for which, at Collagenase 3, the inhibition amounted to 38%. The molecule further registered a t1/2 in the series with Liver microsome of 1.8 min. Moreover, the inhibition at 20 µM against CYP3A4 is < 50%.

`Oc1nc(SCc2ccc(Cl)cc2)nc2c1CCC2`: in the series with Liver microsome, the t1/2 came to 6.8 min.

For `Cc1cc(CNC(=O)c2cc(C(=O)NCc3ccc(F)c(C)c3)ncn2)ccc1F`, the inhibition (in [1]; at Caspase-1 (Homo sapiens); on Caspase-3 (Homo sapiens); at Caspase-5 (Homo sapiens); at Caspase-6 (Homo sapiens); in series [2]) was < 10% in each case. Also, the inhibition (in series [3]; on Furin (Homo sapiens); in series [4]; in series [5]) was < 10% throughout. The inhibition at 20 µM at CYP3A4 was < 50%.
